Screens from PubChem.
An excerpt weighted towards active compounds, which were near 10% of everything screened.
WT yeast gro inh: growth inhibition of WT strain, primary screen, mitochondrial fusion inhibitor project, WT and mutant strains, chemical genetic. inhibition, % at 10 µM. mitochondrial fusion phenotypic screen. AID 1362, 2008. actives 2.1% (n = 190,000); in the data active = inhibition above about 58%; tested in S. cerevisiae
Diaph act CS: compounds boosting diaphorase resazurin reduction – biochemical, uHTS, resorufin fluorescence, counter-screen for diaphorase-coupled primary assays, primary screen; Diaphorase/resazurin coupled assay, 16 min; stronger effect = higher value; 1 = vehicle wells, 0 = NADH-free wells; activation factor at 20 µM; actives 0.005% (n = 190,000); AID 1229, 2008;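 active = diaphorase activity raised at least twofold by the compound at 20 µM; inactive = activation factor below 2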
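System – purified diaphorase enzyme from Clostridium kluyveri · Input – enzyme 0.07 U/mL final · Also added – final NADH 0.114 mM, resazurin 0.1 mM · Measured by – fluorescence of resorufin, 544 nm excitation, 590 nm emission · Timing – 16 min enzyme reaction, ambient temperature · Measure – resorufin increase flagging diaphorase activators or reducers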
PMI act: activators of human PMI, primary screen, biochemical, fluorescence intensity, near-Km mannose 6-phosphate; purified human PMI, coupled resazurin fluorescence, 20 min; stronger effect = higher value; 1 = vehicle control, 0 substrate-free wells; activation factor at 20 µM; Mannose-6-phosphate isomerase (Homo sapiens), P34949; actives 0.005% (n = 190,000);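 active = activation factor of 2 or more at 20 µM, relative to plate controls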
Target sequence (P34949 whole entry, looked up): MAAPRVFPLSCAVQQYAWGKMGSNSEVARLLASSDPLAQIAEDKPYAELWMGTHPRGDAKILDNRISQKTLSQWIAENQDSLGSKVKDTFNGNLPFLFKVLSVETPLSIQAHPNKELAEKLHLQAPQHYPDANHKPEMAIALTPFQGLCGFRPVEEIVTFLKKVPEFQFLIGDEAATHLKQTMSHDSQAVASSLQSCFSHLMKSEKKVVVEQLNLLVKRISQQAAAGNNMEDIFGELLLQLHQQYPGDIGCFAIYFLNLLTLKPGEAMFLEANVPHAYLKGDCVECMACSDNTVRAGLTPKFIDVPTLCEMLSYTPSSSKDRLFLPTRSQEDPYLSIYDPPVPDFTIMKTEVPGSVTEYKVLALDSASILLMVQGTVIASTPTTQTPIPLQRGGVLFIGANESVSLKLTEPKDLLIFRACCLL
PMI act hi M6P: human PMI activators, high substrate, primary screen, biochemical, fluorescence intensity, near-saturating mannose 6-phosphate | Mannose-6-phosphate isomerase (Homo sapiens), P34949 | coupled PMI enzyme assay, resazurin fluorescence, 20 min; stronger effect = higher value; 1 = untreated enzyme, 0 = substrate-free blank | activation factor at 20 µM | actives 0.34% (n = 190,000) | AID 1216, 2008;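 active = activation factor of 2 or more at 20 µM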
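Technique: Diaphorase-driven resazurin-to-resorufin fluorescence, excitation 544, emission 590 nm | Assay system: Human PMI in coupled enzyme assay | Times: Enzyme reaction with compound 20 min at room temperature | Medium: HEPES-buffered pH 7.4 with magnesium and detergent | Reagent: Mannose-6-phosphate 1.0 mM (near-saturating) plus 0.22 mM NADP+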
Lmaj promast: Leishmania major promastigote growth inhibition, primary screen. actives 9% (n = 200,000). inhibition, % at 10 µM. AID 1063, 2008. Leishmania major promastigotes, resazurin fluorescence viability; in the data active = inhibition above about 50%;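 also: promastigotes grown with compound for 44 hours at 28 °C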
Of the large screens only hits and unclear results are named; the others gave an inactive call.

Nc1nc(SCC(=O)N2CCCc3ccccc32)n(-c2ccccc2)n1	none
CCOC(=O)c1c(C)oc2c1c(C(c1cccnc1)N1CCN(C)CC1)c(O)c1ccccc12 (stereo not given)	none (no result: WT yeast gro inh, Lmaj promast)
COc1ccc(NC(=O)c2cc(S(=O)(=O)N(Cc3ccccc3)c3ccccc3)ccc2Cl)cn1	Lmaj promast 94
c1ccc(OCc2nc3c4c(ncn3n2)-c2ccccc2CC42CCCC2)cc1	none
CCOC(=O)c1ccc(NC(=S)NCCCN2CCN(C3CCCCC3)CC2)cc1	Lmaj promast 53.2
COc1ccc(C[C@H]2CN3C(=NC[C@@H]3Cc3ccc(O)cc3)N2CCNC(=O)c2ccc(C)c(Br)c2)cc1	none
CCOc1ccccc1NC(=S)NCC1CCCO1 (stereo not given)	Lmaj promast 51
COc1ccc(CCNC(=S)NC2CCN(Cc3ccccc3)CC2)cc1	Lmaj promast 74
CSc1ncccc1C(=O)Nc1nc2c(C)cccc2s1	Lmaj promast 69
CCN(CC)S(=O)(=O)c1cccc(NC(=O)CSc2nnc(N)s2)c1	none
CC(CCc1ccccc1)NC(=S)NC1CCCCC1 (stereo not given)	none
CC(CCN(C)C)OC(=O)c1ccc(C(C)c2ccccc2)o1 (stereo not given)	Lmaj promast 100
OCC(O)/C=N/Nc1nc(N2CCCCC2)nc(N2CCCCC2)n1 (stereo not given)	none
CCOC(=O)CSc1nc(C)cc(C)c1C(N)=O	none
CCCOP(=O)(OCCC)C(Nc1ccc(C(=O)O)cc1)c1ccccc1 (stereo not given)	none
CN(Cc1ccccc1)c1nc(-c2cccc([N+](=O)[O-])c2)nc2ccccc12	Lmaj promast 92
COc1ccc(CN(C(=O)c2oc3ccccc3c2C)C2CCS(=O)(=O)C2)cc1 (stereo not given)	Lmaj promast 54
CCn1c(=O)c(C(=O)CN2CCN(S(=O)(=O)c3ccc(C)cc3C)CC2)c(N)n(Cc2ccccc2)c1=O	Lmaj promast 57.9
O=S(=O)(c1ccc(Cl)nc1)N1CCN(Cc2ccc3c(c2)OCO3)CC1	none (no result: WT yeast gro inh)
CSc1nnc(-c2ccccc2Cl)n1N	none
O=[N+]([O-])c1cc(S(=O)(=O)C(F)(F)F)ccc1Sc1nc2ccccc2[nH]1	Lmaj promast 100
O=C(CCCOc1ccc(Cl)cc1Cl)N1CCc2ccccc2C1	WT yeast gro inh 79.6
Cc1cc(=O)[nH]c2ccccc12	none
Cc1cccc(NC(=O)c2ccc(S(=O)(=O)N3CCCCC3)cc2)n1	none (no result: Diaph act CS, PMI act, PMI act hi M6P, Lmaj promast)
CC(O)CN(C)CC/C=C1/c2ccccc2CSc2ccccc21 (stereo not given)	Lmaj promast 98
CCOC(=O)c1c(C)[nH]c(C)c1C(=O)COC(=O)c1c(OC)cccc1OC	none
CCn1c(C(=O)OC)cc2c1ccn2-c1ccc(F)cc1	WT yeast gro inh 76.5
Cc1ccc(/C=N/Nc2cccc3cccnc23)c(O)c1	PMI act hi M6P 2
COc1ccc(C(=O)NCc2ccc(C)cc2)cc1S(=O)(=O)N1CCCc2ccccc21	Lmaj promast 99
Cc1ccccc1CN1CCN(S(C)(=O)=O)CC1	none
CC(=O)c1ccc(NC(=O)C(C)N2CCN(C/C=C/c3ccccc3)CC2)cc1 (stereo not given)	Lmaj promast 86.2
CCc1[nH]nc2c1C(c1ccsc1)C(C#N)=C(N)O2 (stereo not given)	none
COC(=O)c1cn(-c2ccccc2)nc1-c1ccncc1	none
Cc1ccc(C)c(-c2cc(C(=O)Nc3sc(C)c(C)c3C(N)=O)c3ccccc3n2)c1	Lmaj promast 60.6
COc1ccccc1NC(=O)COc1ccc(Br)cc1CNC1CCCC1	Lmaj promast 94
COCCCNCCCCOc1c(Cl)cc(C)cc1Br	Lmaj promast 100.1
CN(C)c1cc[n+](CC(=O)Nc2ccc(Oc3ccccc3)cc2)cc1	WT yeast gro inh 76
O=C(C(c1ccccc1)c1ccccc1)N1CCN(Cc2ccc(Br)cc2)CC1	none (no result: WT yeast gro inh)
COc1cccc(N(C(=O)Cn2nnc(-c3ccc(C)cc3)n2)C(C(=O)NC(C)(C)C)c2c[nH]c3ccccc23)c1 (stereo not given)	none
c1cc2c3c(cccc3c1)C(N1CCN(C3=Nc4cccc5cccc3c45)CC1)=N2	none (no result: WT yeast gro inh, Diaph act CS, PMI act, PMI act hi M6P)
CCOC(=O)C1(CCOc2ccccc2)CCN(Cc2cccc3nonc23)CC1	Lmaj promast 87
COc1ccc(CNC(C)C(=O)Nc2ccc3ccccc3c2)cc1OC (stereo not given)	none
COC(=O)N(NC(=O)C(O)(c1ccccc1)c1ccccc1)c1ccccc1	none
CC1CN(c2ccc(C(F)(F)F)cc2[N+](=O)[O-])CCN1S(C)(=O)=O (stereo not given)	Lmaj promast 77
COc1ccc(CN(CCN(C)C)Cc2ccccc2)c(OC)c1	Lmaj promast 99.8
O=C(COC(=O)c1ccc([N+](=O)[O-])s1)NC(c1ccccc1)c1ccccc1	Lmaj promast 67
Cn1c(C(=O)NCCN2CCN(c3ccccc3F)CC2)cc2c(=O)n(C)c3ccccc3c21	Lmaj promast 51
Brc1ccc(-c2nn3c(-c4ccco4)nnc3s2)o1	PMI act hi M6P 2
CCC(C#CCN1CCOCC1)(CC)OCCC#N	none
CCOc1cc(/C=N/Nc2ccccc2Cl)ccc1OCC(=O)O	PMI act hi M6P 3.1
CCc1ccc(NC(=S)Nc2ccc(S(=O)(=O)Nc3ncccn3)cc2)cc1	none
N#Cc1cc([N+](=O)[O-])c(-n2nnc3ccccc32)c([N+](=O)[O-])c1	none
COc1ccc(S(=O)(=O)N(CC(C)C)CC(C)C)c2cccnc12	Lmaj promast 72.2
COCCNC(=O)CC(NS(=O)(=O)c1ccc(C)cc1)c1ccco1 (stereo not given)	WT yeast gro inh 73
COc1ccc(NS(=O)(=O)c2ccc3c(c2)NC(=O)CO3)cc1	none
CCOc1ccc(-n2c(SCc3cc(=O)oc4cc(C)ccc34)nnc2-c2cccnc2)cc1	none
O=C(CCc1nnc(CCCCc2ccccc2)o1)NCCCc1cccnc1	none (no result: Diaph act CS, PMI act, PMI act hi M6P)
COc1ccc(C(C(=O)NC2CCCCC2)N(C(=O)CCl)c2ccc(C)cc2)cc1 (stereo not given)	Lmaj promast 91
Cc1ccccc1C(=O)NC(C(=O)Nc1nc2c(s1)CCCC2)C(C)C (stereo not given)	Lmaj promast 50.1
CCOc1ccccc1CN1CCN(S(C)(=O)=O)CC1	Lmaj promast 82.1
O=C(NC1CCCCC1)NC1CC2CCCC(C1)N2C1CCCC1 (stereo not given)	none
COc1ccccc1CNc1nc2nc(C)c(C)c(=O)n2[nH]1	WT yeast gro inh 79
CCOC(=O)c1c(NC(=O)C2CCCN(S(=O)(=O)c3ccc(C)cc3)C2)sc2c1CCCC2 (stereo not given)	none
COc1ccc(-n2c(-c3ccc(Br)cc3)c[n+]3c2CCCCC3)cc1	Lmaj promast 100.0
c1cc(CNC23CC4CC(CC(C4)C2)C3)ccn1	Lmaj promast 84
Cc1cc(-n2cccn2)ccc1CN1CCN(C2CCCC2)C(CCO)C1 (stereo not given)	Lmaj promast 64
